Assay results reported in ChEMBL document CHEMBL1123837, “1-Amino-substituted 4-methyl-5H-pyrido[3',4':4,5]pyrrolo[3,2-c]pyridines: a new class of antineoplastic agents” (J Med Chem, 1987).
Activity calls are given as the source filed them. The calls are words filed in the database; no cut-off is given here.

Key:
[1] = system: Mus musculus; experiment: In vivo antitumor activity was evaluated on L1210 leukemia model and median survival day was determined at 20 mg/kg dosage concentration; format: functional
How it was run: (§1)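 L1210 leukemia, 10^5 viable cells inoculated ip on day 0 into CDF1 hybrid male or female mice, 10 mice per group. Compounds were given ip in distilled water (0.1 mL/10 g body weight) on days 1-5. Vehicle controls were treated the same way. NCI protocols were followed. T/C = median survival day of treated mice / median survival day of vehicle controls × 100.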

[2] = system: Mus musculus; experiment: In vivo antitumor activity was evaluated on L1210 leukemia model and number of survivors (animals) was determined at 20 mg/kg dosage concentration; format: functional; how it was run: as §1
[3] = system: Mus musculus; experiment: In vivo antitumor activity was determined against P388 leukemia cells expressed as number of animals survived; format: functional
How it was run: (§2)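 P388 leukemia, 10^6 viable cells inoculated ip on day 0 into CDF1 hybrid male or female mice, 10 mice per group. Compounds were given ip in distilled water (0.1 mL/10 g body weight) at various doses on days 1-5. Vehicle controls were treated the same way. NCI protocols were followed.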

[4] = system: Mus musculus; experiment: In vivo antitumor activity was evaluated on L1210 leukemia model and weight change in tumors was determined at 20 mg/kg dosage concentration; format: functional
[5] = system: Mus musculus; experiment: In vivo antitumor activity was evaluated on L1210 leukemia model and percent of treated/control of tumor cells was determined at 20 mg/kg dosage concentration; format: functional; how it was run: as §1
[6] = system: Calf thymus DNA; experiment: Binding affinity for DNA by ethidium bromide displacement assay; format: nucleic-acid assay; settings: Bos taurus
How it was run: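 Competitive ethidium bromide displacement with calf thymus DNA at 10 µg/mL in 20 mM Na phosphate buffer, 0.1 M NaCl, 1 mM EDTA, pH 7.4. The apparent DNA affinity constant is given in 10^6 M^-1 ± standard deviation, from 6 values across two independent experiments.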

[7] = system: Mus musculus; experiment: In vivo antitumor activity was determined against P388 leukemia cells expressed as treated/control at the dose of 10 mg/kg; format: functional
How it was run: (§3)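 Following NCI protocols, 10^6 viable P388 leukemia cells were inoculated ip on day 0 into male or female CDF1 hybrid mice, 10 per test group. Compounds in distilled water were given ip (0.1 mL/10 g body weight) at various doses on days 1–5. T/C = median survival day of treated / median survival day of negative controls × 100.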

[8] = system: Mus musculus; experiment: In vivo antitumor activity was determined against P388 leukemia cells expressed as treated/control at the dose of 40 mg/kg; format: functional; how it was run: as §3
[9] = system: Mus musculus; experiment: In vivo antitumor activity was determined against P388 leukemia cells expressed as treated/control at the dose of 20 mg/kg; format: functional; how it was run: as §3
[10] = system: Mus musculus; experiment: In vivo antitumor activity was determined against P388 leukemia cells expressed as treated/control at the dose of 5 mg/kg; format: functional; how it was run: as §3
[11] = system: Mus musculus; experiment: In vivo antitumor activity was determined against P388 leukemia cells expressed as treated/control at the dosage of (0.3-40)mg/kg; IA= inactive; format: functional, organism-based; how it was run: as §3
[12] = system: Mus musculus; experiment: In vivo antitumor activity was determined against P388 leukemia cells expressed as treated/control at the dose of 60 mg/kg; T = toxic at this dose; format: organism-based; parameters: dose 60 mg/kg; how it was run: as §3
[13] = In vitro cytotoxicity against L1210 cells was determined after 48 hours of incubation; format: cell-based; settings: mouse, read-out: ID50
How it was run: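 Exponentially growing L1210 cells were cultured in RPMI 1640 with 2 mM glutamine, penicillin/streptomycin and 10% fetal calf serum, under 5% CO2 at 37 °C. Drugs dissolved in distilled water were added to cells at 0.8 × 10^5 cells/mL for 48 h, then cells were counted. ID50 was estimated by regression of dose-response data, as the mean of two values from two independent experiments.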

[14] = system: Mus musculus; experiment: In vivo antitumor activity was determined against P388 leukemia cells expressed as treated/control at the dosage of 10 mg/kg; format: functional; how it was run: as §3
[15] = system: Mus musculus; experiment: In vivo antitumor activity was evaluated on L1210 leukemia model and median survival day was determined at 5 mg/kg dosage concentration; format: functional; how it was run: as §1
[16] = system: Mus musculus; experiment: In vivo antitumor activity was evaluated on L1210 leukemia model and weight change in tumors was determined at 2.5 mg/kg dosage concentration; format: functional
[17] = system: Mus musculus; experiment: In vivo antitumor activity was determined against P388 leukemia cells expressed as treated/control at the dosage of 20 mg/kg; format: functional; how it was run: as §3
[18] = system: Mus musculus; experiment: In vivo antitumor activity was determined against P388 leukemia cells expressed as treated/control at the dosage of 50 mg/kg; format: functional; how it was run: as §3
[19] = system: Mus musculus; experiment: In vivo antitumor activity was evaluated on L1210 leukemia model and percent of treated/control of tumor cells was determined at 30 mg/kg dosage concentration; format: functional
How it was run: as §3, with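 “10^5” for “10^6”, “L1210” for “P388”, “dosed” for “given”, “daily” for “at various doses”, “treated mice” for “treated”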

[20] = system: Mus musculus; experiment: In vivo antitumor activity was evaluated on L1210 leukemia model and number of survivors (animals) was determined at 60 mg/kg dosage concentration; number of survivors given as 1/10; format: functional; how it was run: as §1
[21] = system: Mus musculus; experiment: In vivo antitumor activity was evaluated on L1210 leukemia model and weight change in tumors was determined at 30 mg/kg dosage concentration; format: functional
[22] = system: Mus musculus; experiment: In vivo antitumor activity was evaluated on L1210 leukemia model and weight change in tumors was determined at 5 mg/kg dosage concentration; format: functional
[23] = system: Mus musculus; experiment: In vivo antitumor activity was evaluated on L1210 leukemia model and percent of treated/control of tumor cells was determined at 5 mg/kg dosage concentration; format: functional
How it was run: as §3, with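 “10^5” for “10^6”, “L1210” for “P388”, “dosed” for “given”, “daily” for “at various doses”, “treated mice” for “treated”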

[24] = system: Mus musculus; experiment: In vivo antitumor activity was evaluated on L1210 leukemia model and number of survivors (animals) was determined at 80 mg/kg dosage concentration; number of survivors given as 0/10; format: functional; how it was run: as §1
[25] = system: Mus musculus; experiment: In vivo antitumor activity was evaluated on L1210 leukemia model and weight change in tumors was determined at 60 mg/kg dosage concentration.; format: functional
[26] = system: Mus musculus; experiment: In vivo antitumor activity was evaluated on L1210 leukemia model and median survival day was determined at 30 mg/kg dosage concentration; format: functional; how it was run: as §1
[27] = system: Mus musculus; experiment: In vivo antitumor activity was determined against P388 leukemia cells expressed as treated/control at the dosage of 40 mg/kg; format: functional; how it was run: as §3
[28] = system: Mus musculus; experiment: In vivo antitumor activity was determined against P388 leukemia cells expressed as number of; format: functional; how it was run: as §2
[29] = system: Mus musculus; experiment: In vivo antitumor activity was evaluated on L1210 leukemia model and median survival day was determined at 15 mg/kg dosage concentration.; format: functional; how it was run: as §1
[30] = system: Mus musculus; experiment: In vivo antitumor activity was evaluated on L1210 leukemia model and weight change in tumors was determined at 15 mg/kg dosage concentration.; format: functional
[31] = system: Mus musculus; experiment: In vivo antitumor activity was evaluated on L1210 leukemia model and weight change in tumors was determined at 80 mg/kg dosage concentration.; format: functional
[32] = system: Mus musculus; experiment: In vivo antitumor activity was evaluated on L1210 leukemia model and number of survivors (animals) was determined at 15 mg/kg dosage concentration; number of survivors given as 0/10; format: functional; how it was run: as §1
[33] = system: Mus musculus; experiment: In vivo antitumor activity was evaluated on L1210 leukemia model and percent of treated/control of tumor cells was determined at 2.5 mg/kg dosage concentration; format: functional
How it was run: as §3, with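 “10^5” for “10^6”, “L1210” for “P388”, “dosed” for “given”, “daily” for “at various doses”, “treated mice” for “treated”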

[34] = system: Mus musculus; experiment: In vivo antitumor activity was evaluated on L1210 leukemia model and median survival day was determined at 80 mg/kg dosage concentration.; format: functional; how it was run: as §1
[35] = system: Mus musculus; experiment: In vivo antitumor activity was evaluated on L1210 leukemia model and number of survivors (animals) was determined at 30 mg/kg dosage concentration; number of survivors given as 0/10; format: functional; how it was run: as §1
[36] = system: Mus musculus; experiment: In vivo antitumor activity was evaluated on L1210 leukemia model and median survival day was determined at 60 mg/kg dosage concentration.; format: functional; how it was run: as §1
[37] = system: Mus musculus; experiment: In vivo antitumor activity was evaluated on L1210 leukemia model and number of survivors (animals) was determined at 2.5 mg/kg dosage concentration; number of survivors given as 0/10; format: functional; how it was run: as §1
[38] = system: Mus musculus; experiment: In vivo antitumor activity was evaluated on L1210 leukemia model and percent of treated/control of tumor cells was determined at 60 mg/kg dosage concentration.; format: functional
How it was run: as §3, with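 “10^5” for “10^6”, “L1210” for “P388”, “dosed” for “given”, “daily” for “at various doses”, “treated mice” for “treated”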

[39] = system: Mus musculus; experiment: In vivo antitumor activity was evaluated on L1210 leukemia model and percent of treated/control of tumor cells was determined at 80 mg/kg dosage concentration.; format: functional
How it was run: as §3, with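 “10^5” for “10^6”, “L1210” for “P388”, “dosed” for “given”, “daily” for “at various doses”, “treated mice” for “treated”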

[40] = system: Mus musculus; experiment: In vivo antitumor activity was evaluated on L1210 leukemia model and median survival day was determined at 2.5 mg/kg dosage concentration; format: functional; how it was run: as §1
[41] = system: Mus musculus; experiment: In vivo antitumor activity was evaluated on L1210 leukemia model and number of survivors (animals) was determined at 5 mg/kg dosage concentration; number of survivors given as 0/10; format: functional; how it was run: as §1
[42] = system: Mus musculus; experiment: In vivo antitumor activity was evaluated on L1210 leukemia model and percent of treated/control of tumor cells was determined at 15 mg/kg dosage concentration.; format: functional
How it was run: as §3, with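 “10^5” for “10^6”, “L1210” for “P388”, “dosed” for “given”, “daily” for “at various doses”, “treated mice” for “treated”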

Structure (SMILES): O=c1[nH]cc(F)c(=O)[nH]1 [FLUOROURACIL]
- Median survival day [1]: 18
- Survivors [2]: 10
- Survivors [3]: 0
- Weight changes [4]: 0.1 g
- T/C [5]: 196%

Structure (SMILES): Cc1cnc(NCCCN(C)C)c2c3cnccc3n(C)c12
- K aff [6]: 40000 M⁻¹
- T/C [7]: 150
- T/C [8]: 173
- T/C [9]: 167
- T/C [10]: 136

Structure (SMILES): CCN(CC)CCCNc1ncc(C)c2c1c1cnccc1n2CC
- T/C [11]: inactive
- K aff [6]: 17000 M⁻¹
- T/C [12]: Toxic
- CC50 at 48 h [13]: 1400 nM

Structure (SMILES): CCN(CC)CCCNc1ncc(C)c2c1c1cnccc1n2C
- T/C [14]: 147
- Median survival day [15]: 12.75
- Weight changes [16]: 0.7 g
- T/C [17]: 164
- T/C [18]: 207
- T/C [19]: 187.5%
- Survivors [20]: 1
- Weight changes [21]: 0.2 g
- K aff [6]: 40000 M⁻¹
- Weight changes [22]: -0.3 g
- T/C [23]: 138%
- Survivors [24]: 0
- Weight changes [25]: -2.3 g
- Median survival day [26]: 17.25
- T/C [27]: 172
- Survivors [28]: 3
- Median survival day [29]: 13.75
- Weight changes [30]: 0.8 g
- Weight changes [31]: -2.3 g
- Survivors [32]: 0
- T/C [33]: 118%
- Median survival day [34]: 9.1
- Survivors [35]: 0
- Median survival day [36]: 18
- Survivors [37]: 0
- T/C [38]: 196%
- T/C [39]: 99%
- Median survival day [40]: 10.9
- Survivors [41]: 0
- T/C [42]: 149%
